ChEMBL document CHEMBL4052618, “Design, synthesis, SAR discussion, in vitro and in vivo evaluation of novel selective EGFR modulator to inhibit L858R/T790M double mutants” (Eur J Med Chem, 2017)

How the values were obtained:
[1] = biological target: Epidermal growth factor receptor (Homo sapiens, UniProt P00533); assay: Inhibition of human recombinant cytoplasmic GST-tagged EGFR (668 to 1210 residues) expressed in baculovirus using TK-substrate-biotin preincubated for 15 mins followed by substrate addition measured after 60 mins by FRET-based Z'-Lyte assay
[2] = biological target: Epidermal growth factor receptor (Homo sapiens, UniProt P00533, L858R); assay: Inhibition of human recombinant cytoplasmic GST-tagged EGFR L858R mutant expressed in baculovirus using TK-substrate-biotin preincubated for 15 mins followed by substrate addition measured after 60 mins by FRET-based Z'-Lyte assay
[3] = biological target: Epidermal growth factor receptor (Homo sapiens, UniProt P00533, L858R/T790M); assay: Inhibition of human recombinant cytoplasmic GST-tagged EGFR T790M/L858R double mutant (668 to 1210 residues) expressed in baculovirus using TK-substrate-biotin preincubated for 15 mins followed by substrate addition measured after 60 mins by FRET-based Z'-Lyte assay
Homo sapiens = species on record: Homo sapiens; assay: Selectivity ratio of IC50 for human recombinant cytoplasmic GST-tagged EGFR (668 to 1210 residues) to IC50 for human recombinant cytoplasmic GST-tagged EGFR T790M/L858R double mutant (668 to 1210 residues)
Procedure, shortened: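 HTRF kinase assay on wild-type EGFR and the T790M/L858R mutant, with TK-substrate-biotin, ATP, 1 mM DTT, 1 mM MnCl2 and 5 mM MgCl2. Serially diluted compounds in 1% DMSO were preincubated with kinase for 15 min. The reaction was started with ATP plus substrate, run 60 min at room temperature, then stopped with Strep-XL665/TK Ab-Cryptate and read after 1 h. Run in duplicate, at least three independent IC50 determinations.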

NCI-H1975 = assay: Antiproliferative activity against human NCI-H1975 cells harboring EGFR L858R/T790M double mutant; format: functional, cell-based
Procedure, shortened: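 A431 was grown in EMEM with 10% FBS; HCC827 and NCI-H1975 were grown in RPMI-1640 with 10% FBS. Cell viability experiments were repeated at least three times.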

A-431 = assay: Antiproliferative activity against human A431 cells harboring wild-type EGFR; format: functional, cell-based
HCC827 = assay: Antiproliferative activity against human HCC827 cells harboring EGFR E746-A750 deletion mutant; format: functional, cell-based
[4] = Half life in mouse liver microsomes; format: ADME, microsome
[5] = Half life in rat liver microsomes; format: ADME, microsome
[6] = Half life in dog liver microsomes; format: ADME, Canis lupus familiaris, microsome
[7] = Half life in monkey liver microsomes; format: ADME, Macaca mulatta, microsome; settings: rhesus monkey
[8] = Intrinsic clearance in mouse liver microsomes; format: ADME, microsome; settings: read-out: CLH
[9] = Intrinsic clearance in rat liver microsomes; format: ADME, microsome; settings: read-out: CLH
[10] = Intrinsic clearance in dog liver microsomes; format: ADME, Canis lupus familiaris, microsome; settings: read-out: CLH
[11] = Intrinsic clearance in monkey liver microsomes; format: ADME, Macaca mulatta, microsome; settings: rhesus monkey, read-out: CLH
[12] = Half life in human hepatocytes; format: ADME, cell-based, Hepatocyte
[13] = Half life in rat hepatocytes; format: ADME, cell-based, Hepatocyte
[14] = Intrinsic clearance in rat hepatocytes assessed per million cells; format: ADME, cell-based, Hepatocyte
[15] = Tmax in Sprague-Dawley rat at 10 mg/kg, po administered via gavage by LC-MS/MS analysis; format: ADME, organism-based; settings: in vivo
Procedure, shortened: (§1)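 Male Sprague-Dawley rats (200-240 g) received 1 mg/kg by tail-vein injection in 2% DMSO, 20% PEG400 and 78% buffered saline, or 10 mg/kg by oral gavage in 0.5% methylcellulose. Orbital sinus blood was drawn into heparinized tubes at 2, 5, 15 and 30 min and at 1, 2, 4, 8, 12 and 24 h, then centrifuged. Plasma was measured by LC/MS/MS in SRM mode, with non-compartmental analysis.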

[16] = Cmax in Sprague-Dawley rat at 10 mg/kg, po administered via gavage after 24 hrs by LC-MS/MS analysis; format: ADME, organism-based; parameters: dose 10 mg/kg, route oral; settings: in vivo; procedure, shortened: as §1
[17] = MRT in Sprague-Dawley rat at 10 mg/kg, po administered via gavage by LC-MS/MS analysis; format: ADME, organism-based; settings: in vivo; procedure, shortened: as §1
[18] = Oral bioavailability in Sprague-Dawley rat at 10 mg/kg administered via gavage after 24 hrs by LC-MS/MS analysis; format: ADME, organism-based; settings: in vivo; procedure, shortened: as §1
[19] = Half life in Sprague-Dawley rat at 1 mg/kg, iv by LC-MS/MS analysis; format: ADME, organism-based; settings: in vivo
Procedure, shortened: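 Male Sprague-Dawley rats (200-240 g) were dosed either by tail vein at 1 mg/kg in 2% DMSO/20% PEG400/78% buffered saline or by oral gavage at 10 mg/kg in 0.5% methylcellulose. Blood was drawn by orbital sinus puncture at 2 min to 24 h into heparin, and plasma was analysed by LC/MS/MS in SRM mode. Parameters came from non-compartmental analysis.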

[20] = Clearance in Sprague-Dawley rat at 1 mg/kg, iv after 24 hrs by LC-MS/MS analysis; format: ADME, organism-based; settings: in vivo; procedure, shortened: as §1
[21] = MRT in Sprague-Dawley rat at 1 mg/kg, iv by LC-MS/MS analysis; format: ADME, organism-based; settings: in vivo; procedure, shortened: as §1

Epidermal growth factor receptor (Homo sapiens, UniProt P00533, L858R/T790M), sequence (P00533 25-1210 T790M/L858R limits assumed): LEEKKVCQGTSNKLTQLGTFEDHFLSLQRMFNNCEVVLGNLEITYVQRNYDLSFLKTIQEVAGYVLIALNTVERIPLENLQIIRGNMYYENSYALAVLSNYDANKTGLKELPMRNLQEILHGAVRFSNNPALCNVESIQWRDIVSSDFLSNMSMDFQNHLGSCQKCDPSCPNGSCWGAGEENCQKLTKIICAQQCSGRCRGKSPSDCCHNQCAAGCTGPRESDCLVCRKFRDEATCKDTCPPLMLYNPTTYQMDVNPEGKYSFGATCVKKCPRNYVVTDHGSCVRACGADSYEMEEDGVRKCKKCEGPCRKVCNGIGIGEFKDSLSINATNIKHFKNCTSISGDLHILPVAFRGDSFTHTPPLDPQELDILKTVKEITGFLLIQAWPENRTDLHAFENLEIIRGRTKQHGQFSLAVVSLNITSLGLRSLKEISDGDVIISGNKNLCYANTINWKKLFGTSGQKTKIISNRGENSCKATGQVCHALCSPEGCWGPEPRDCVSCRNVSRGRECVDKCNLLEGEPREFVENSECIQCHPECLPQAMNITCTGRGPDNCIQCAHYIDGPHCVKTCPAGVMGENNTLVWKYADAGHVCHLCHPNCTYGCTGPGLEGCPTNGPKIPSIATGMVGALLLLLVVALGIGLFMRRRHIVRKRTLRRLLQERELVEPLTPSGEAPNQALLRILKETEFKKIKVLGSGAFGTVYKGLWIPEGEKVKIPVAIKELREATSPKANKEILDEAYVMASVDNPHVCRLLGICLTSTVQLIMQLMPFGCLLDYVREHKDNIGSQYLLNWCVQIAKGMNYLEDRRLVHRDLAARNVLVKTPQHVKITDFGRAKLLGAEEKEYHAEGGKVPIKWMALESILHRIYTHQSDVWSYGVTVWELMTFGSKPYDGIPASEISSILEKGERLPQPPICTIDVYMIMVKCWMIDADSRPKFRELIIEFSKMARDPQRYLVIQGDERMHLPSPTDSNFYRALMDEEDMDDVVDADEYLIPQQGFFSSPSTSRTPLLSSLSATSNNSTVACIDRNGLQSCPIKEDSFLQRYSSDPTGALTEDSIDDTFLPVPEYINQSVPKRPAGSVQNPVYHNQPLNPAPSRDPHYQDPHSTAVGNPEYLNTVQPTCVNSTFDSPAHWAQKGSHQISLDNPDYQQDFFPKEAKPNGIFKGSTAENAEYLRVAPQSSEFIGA
Epidermal growth factor receptor (Homo sapiens, UniProt P00533, L858R), sequence (P00533 25-1210 L858R limits assumed): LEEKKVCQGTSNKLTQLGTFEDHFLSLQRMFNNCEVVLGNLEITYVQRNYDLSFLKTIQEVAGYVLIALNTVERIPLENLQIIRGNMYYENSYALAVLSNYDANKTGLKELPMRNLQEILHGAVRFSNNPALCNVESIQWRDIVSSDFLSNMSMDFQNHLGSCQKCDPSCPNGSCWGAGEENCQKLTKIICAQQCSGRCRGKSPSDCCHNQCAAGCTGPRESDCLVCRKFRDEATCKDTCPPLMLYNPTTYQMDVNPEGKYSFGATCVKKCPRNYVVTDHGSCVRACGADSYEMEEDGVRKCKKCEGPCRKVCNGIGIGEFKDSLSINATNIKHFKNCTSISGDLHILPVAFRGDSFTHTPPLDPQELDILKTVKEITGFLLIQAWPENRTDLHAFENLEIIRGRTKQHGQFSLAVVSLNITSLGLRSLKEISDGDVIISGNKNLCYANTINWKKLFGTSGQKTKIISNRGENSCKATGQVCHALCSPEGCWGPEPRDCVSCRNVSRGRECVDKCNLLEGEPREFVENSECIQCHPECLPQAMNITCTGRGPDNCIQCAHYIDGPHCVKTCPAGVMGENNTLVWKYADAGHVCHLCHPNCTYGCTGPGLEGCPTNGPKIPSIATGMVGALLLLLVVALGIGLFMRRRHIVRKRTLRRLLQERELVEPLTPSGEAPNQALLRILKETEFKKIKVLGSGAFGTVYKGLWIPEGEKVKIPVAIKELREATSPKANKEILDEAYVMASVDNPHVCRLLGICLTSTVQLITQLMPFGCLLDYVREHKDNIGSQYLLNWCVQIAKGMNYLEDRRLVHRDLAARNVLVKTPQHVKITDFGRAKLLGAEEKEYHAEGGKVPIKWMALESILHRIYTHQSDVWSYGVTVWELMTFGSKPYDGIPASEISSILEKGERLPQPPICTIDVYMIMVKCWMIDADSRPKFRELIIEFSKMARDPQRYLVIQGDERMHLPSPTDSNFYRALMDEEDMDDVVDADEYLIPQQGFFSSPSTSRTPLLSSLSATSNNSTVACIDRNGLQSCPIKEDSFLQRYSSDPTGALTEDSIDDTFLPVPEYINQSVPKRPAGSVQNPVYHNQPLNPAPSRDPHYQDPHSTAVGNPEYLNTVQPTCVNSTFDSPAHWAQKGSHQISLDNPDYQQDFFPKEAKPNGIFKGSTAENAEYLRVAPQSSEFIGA
Epidermal growth factor receptor (Homo sapiens, UniProt P00533), sequence (P00533 whole entry, the tested form may be a part): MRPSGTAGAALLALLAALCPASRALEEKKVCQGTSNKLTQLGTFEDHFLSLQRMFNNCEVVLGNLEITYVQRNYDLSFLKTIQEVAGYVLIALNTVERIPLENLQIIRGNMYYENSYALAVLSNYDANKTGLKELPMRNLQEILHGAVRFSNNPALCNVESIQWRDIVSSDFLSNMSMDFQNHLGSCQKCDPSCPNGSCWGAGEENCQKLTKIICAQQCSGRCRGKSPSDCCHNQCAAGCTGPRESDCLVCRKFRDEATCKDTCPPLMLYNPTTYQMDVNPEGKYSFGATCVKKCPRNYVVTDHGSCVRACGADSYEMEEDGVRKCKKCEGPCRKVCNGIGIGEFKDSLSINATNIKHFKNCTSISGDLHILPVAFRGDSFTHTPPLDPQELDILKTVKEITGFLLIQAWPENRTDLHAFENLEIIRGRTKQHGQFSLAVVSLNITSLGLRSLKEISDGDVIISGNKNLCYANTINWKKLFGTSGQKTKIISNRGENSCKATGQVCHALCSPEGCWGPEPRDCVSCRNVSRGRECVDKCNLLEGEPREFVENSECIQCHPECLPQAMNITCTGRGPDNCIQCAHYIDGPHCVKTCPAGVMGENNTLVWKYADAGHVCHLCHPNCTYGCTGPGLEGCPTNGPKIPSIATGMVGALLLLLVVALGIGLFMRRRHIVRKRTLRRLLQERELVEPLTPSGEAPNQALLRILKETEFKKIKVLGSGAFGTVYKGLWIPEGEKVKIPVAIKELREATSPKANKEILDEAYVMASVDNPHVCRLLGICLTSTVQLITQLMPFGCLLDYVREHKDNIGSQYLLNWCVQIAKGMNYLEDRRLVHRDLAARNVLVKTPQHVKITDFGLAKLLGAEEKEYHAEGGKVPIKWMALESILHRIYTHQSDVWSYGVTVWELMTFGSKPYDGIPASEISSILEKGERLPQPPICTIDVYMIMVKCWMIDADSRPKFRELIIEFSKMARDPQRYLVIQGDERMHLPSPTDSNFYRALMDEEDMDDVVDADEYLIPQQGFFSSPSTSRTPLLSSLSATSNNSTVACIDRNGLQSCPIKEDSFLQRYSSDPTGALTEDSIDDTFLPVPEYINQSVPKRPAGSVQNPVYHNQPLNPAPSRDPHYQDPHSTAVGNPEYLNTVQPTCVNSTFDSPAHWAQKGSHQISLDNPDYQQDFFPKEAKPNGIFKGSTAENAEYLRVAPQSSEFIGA

SMILES	IC50 ([1]; read-out: IC50)	IC50 [2]	IC50 [3]	Ratio IC50 (Homo sapiens)	IC50 (NCI-H1975)	IC50 (A-431)	IC50 (HCC827)	further results
C=CC(=O)Nc1cc(Nc2ncnc(-c3cn(C)c4ccccc34)c2F)c(OC)cc1N(C)CCN(C)C	32.1 nM	9.9 nM	94.8 nM	0.34				
C=CC(=O)Nc1cc(Nc2nccc(-n3cc(C)c4ccccc43)n2)c(OC)cc1N(C)CCN(C)C	715 nM	186 nM	287 nM	2.5				
C=CC(=O)Nc1cc(Nc2cc(-c3cn(C)c4ccccc34)nc(C)n2)c(OC)cc1N(C)CCN(C)C	192 nM	46.5 nM	60.6 nM	3.2				
C=CC(=O)Nc1cc(Nc2nc(OC)cc(-c3cn(C)c4ccccc34)n2)c(OC)cc1N(C)CCN(C)C	685 nM	155 nM	13 nM		320 nM	> 10000 nM	1170 nM	
C=CC(=O)Nc1cc(Nc2nccc(-c3cn4c5c(cccc35)CCC4)n2)c(OC)cc1N1CC(N(C)C)C1	63.9 nM	13.6 nM	4.9 nM		143 nM	1120 nM	98.2 nM	
C=CC(=O)Nc1cc(Nc2nccc(-c3cn(C)c4ccccc34)n2)c(OC)cc1N(C)CCN(C)C [OSIMERTINIB]					[…]			half-life [4]: […]; half-life [5]: 1.04 h; half-life [6]: 0.35 h; half-life [7]: […]; CLint scaled [8]: […]; CLint scaled [9]: […]; CLint scaled [10]: […]; CLint scaled [11]: […]; half-life [12]: […]; half-life [13]: 0.963 h; CLH [14]: […]; Tmax [15]: […]; Cmax [16]: […]; MRT [17]: […]; bioavailability [18]: […]; half-life [19]: […]; clearance [20]: […]; MRT [21]: […]
C=CC(=O)Nc1cc(Nc2cc(-c3cn(C)c4ccccc34)nc(OC)n2)c(OC)cc1N(C)CCN(C)C	636 nM	123 nM	10.9 nM		210 nM	> 10000 nM	925 nM	
C=CC(=O)Nc1cc(Nc2nccc(-c3cn4c5c(cccc35)CCC4)n2)c(OC)cc1N1CCC(CN(C)C)C1 (stereo unspecified)	8.8 nM	4 nM	1.9 nM		99.9 nM	514 nM	71.7 nM	
C=CC(=O)Nc1cc(Nc2ncnc(-c3cn(C)c4ccccc34)c2OC)c(OC)cc1N(C)CCN(C)C	222 nM	55.5 nM	212 nM	1				
C=CC(=O)Nc1cc(Nc2nccc(-c3cn4c5c(cccc35)CCC4)n2)c(OC)cc1N1CC(CN(C)C)C1	202 nM	11.6 nM	6.7 nM		166 nM	1470 nM	290 nM	
C=CC(=O)Nc1cc(Nc2nccc(-n3ncc4ccccc43)n2)c(OC)cc1N(C)CCN(C)C		> 600 nM	> 600 nM					IC50 [1]: Not Active
C=CC(=O)Nc1cc(Nc2nccc(-c3cn4c5c(cccc35)CCC4)n2)c(OC)cc1N1CC(CCN(C)C)C1	251 nM	14.5 nM	11.8 nM	21.3				
C=CC(=O)Nc1cc(Nc2cc(-c3cn(C)c4ccccc34)ncn2)c(OC)cc1N(C)CCN(C)C	2.3 nM	2.2 nM	1.6 nM		33.8 nM	128 nM	16.2 nM	
C=CC(=O)Nc1cc(Nc2cc(-c3cn4c5c(cccc35)CCC4)nc(OC)n2)c(OC)cc1N(C)CCN(C)C	543 nM	181 nM	22 nM					
C=CC(=O)Nc1cc(Nc2cc(-c3cn4c5c(cccc35)CCC4)ncn2)c(OC)cc1N(C)CCN(C)C	3.1 nM	1.2 nM	2.6 nM		37.8 nM	122 nM	24.3 nM	
C=CC(=O)Nc1cc(Nc2nccc(-c3cn4c5c(cccc35)CCC4)n2)c(OC)cc1N1CCNC(=O)C1		428 nM	1230 nM					IC50 [1]: Not Active
C=CC(=O)Nc1cc(Nc2nccc(-c3cn4c5c(cccc35)CCC4)n2)c(OC)cc1N(C)CC(=O)N(C)C	> 1000 nM	498 nM	278 nM	> 3.6				
C=CC(=O)Nc1cc(Nc2nccc(-c3cn4c5c(cccc35)CCC4)n2)c(OC)cc1N1CCN(C)CC1	877 nM	64.3 nM	55.5 nM	15.8				
C=CC(=O)Nc1cc(Nc2nccc(-c3cn4c5c(cccc35)CCC4)n2)c(OC)cc1N(C)CCN(C)C(C)=O	> 1000 nM	386 nM	188 nM	> 5.3				
C=CC(=O)Nc1cc(Nc2nccc(-c3cn4c5c(cccc35)CCC4)n2)c(OC)cc1N(C)CCO	838 nM	192 nM	34.8 nM	24.1				
